From ChEMBL document CHEMBL1135577, “Synthesis and biological evaluation of structurally highly modified analogues of the antimitotic natural product curacin A” (J Med Chem, 2002) come the findings set out here.

The test system of one test is MDA-MB-231. In words: Compound was tested for 50% Growth Inhibitory concentration by using MDA-MB-231 cell lines. The note with it: Homo sapiens. Type of test: functional. Summed up:
(§1)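 Cultured human tumor cells were seeded at 500-2000 cells/well, allowed to attach for 48 h, then exposed continuously for 48 h to DMSO vehicle or agent at five concentrations (e.g., 50-0.08 μM, 10-0.016 μM or 1-0.0016 μM series), each in quadruplicate. A time-zero plate was included. Cell number was read by MTS/phenazine methanesulfonate at A490-A630. Values are means (N = 4 over 10 concentrations) ± SD.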

For another test, the target named is Tubulin (Bos taurus). In words: Ability to inhibit the GTP/glutamate-induced polymerization of tubulin.
In test [1] the test system is A2780. The experiment in a line: Compound was tested for colchicine Binding Inhibition by using human ovarian carcinoma cell line (at 5 uM ). Type of test: functional. Summed up: (§2)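 [3H]colchicine (5 μM) was incubated with 1 μM tubulin and agent (1-250 μM) or DMSO vehicle (5% v/v) at 30 °C for 15 min or 37 °C for 10 min, in 1 M monosodium glutamate, 0.1 M glucose-1-phosphate, 1 mM MgCl2, 1 mM GTP and 0.5 mg/mL BSA. Samples were filtered through DEAE-cellulose and counted by scintillation. Values are means (N = 9 over four concentrations) ± SD.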

Another test relates to 2008. The experiment in a line: Compound was tested for 50% growth inhibitory concentration by using human ovarian carcinoma cell lines (2008). It counts as functional. Summed up:
as §1

In test [2] the test system is A2780. The experiment in a line: Compound was tested for Tubulin polymerization inhibition by using human ovarian carcinoma cell lines. It counts as functional. Summed up:
(§3)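 Tubulin (10 μM final, 1 mg/mL) was preincubated with agent in DMSO (4% v/v final) and 0.8 M monosodium glutamate for 15 min at 30 °C, then cooled to 0 °C and GTP (0.4 mM final) added. Turbidity at 350 nm was followed for 20 min at 30 °C. […] Values are averages of two determinations.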

In a further test the test system is PC-3. The experiment in a line: Compound was tested for 50% growth inhibitory concentration by using human prostate carcinoma cell lines (PC -3). It counts as functional. Summed up:
as §1

Test [3] relates to A2780. The experiment in a line: Compound was tested for colchicine binding inhibition by using human ovarian carcinoma cell line (at 5 uM ). It counts as functional. Summed up: as §2
Test [4] deals with A2780. In words: Compound was tested for 50% Growth Inhibitory concentration by using A2780 cell lines. The conditions noted are these: Homo sapiens.
The nature of test [5]: Average growth inhibition activity in analogy of ca. Type of test: functional. Summed up:
as §1

Test [6] concerns A2780. In words: Inhibition of tubulin polymerization in analogy of ca. It counts as functional, cell-based. The conditions noted are these: Homo sapiens. Summed up:
as §3

Test [7] has as its system A2780. In words: Compound tested for colchicine Binding Inhibition by using human ovarian carcinoma cell line (at 5 uM ). Type of test: functional. Summed up:
as §2

In general, GI50 refers to the concentration that inhibits growth by half. As usually defined, the IC50 is the point on the concentration scale where inhibition reaches its midpoint. Lower therefore signals inhibition by little substance. For orientation: inhibition means how much of the control response was suppressed. Higher therefore signals a strong effect. Turning to `COc1cc(/C=N\OC/C=C/C=C(\C)CCC(O)c2cccs2)cc(OC)c1OC` (centres undefined), the GI50 in the test on MDA-MB-231 amounted to 0.12 µM; in the test on 2008, 0.24 µM; with PC-3, 0.25 µM. This molecule gave an IC50 on Tubulin (Bos taurus) of 170 nM. The molecule also yielded an inhibition at 5 µM in the test with A2780 [1] of 48%. In the test on A2780 [2], the TPI was 100%.
In the case of `C=CC[C@@H](CC[C@@]1(C)C[C@@H]1[C@H]1C[C@@H]1CC/C=C\[C@@H]1COC([C@@H]2C[C@@H]2C)=N1)OC`, the GI50 in the test with MDA-MB-231 stood at 18 µM; in the test on 2008, 18 µM; in the test on PC-3, 49 µM. The same molecule came in with a TPI in the test with A2780 [2] of 59%. Further, the inhibition at 5 µM in the test with A2780 [3] is less than 10%.
Take `COC[C@H]1C[C@H]1C1=NC(COC/C=C(\C)CC/C=C(\C)CCC=C(C)C)CS1` (some centres undefined): the GI50 in the test on A2780 [4] is greater than 25 µM.
`COc1cc(/C=C\CC/C=C/C=C(\C)CCC(O)c2cc3ccccc3o2)cc(OC)c1OC` (centres undefined) yielded a GI50 in test [5] of 250 nM. For the same molecule, the IC50 in the test on A2780 [6] stood at 1000 nM.
On to `COc1cc(COCCC/C=C/C=C(\C)CCC(O)c2cccs2)cc(OC)c1OC` (centres undefined), for which the GI50 was greater than 50 µM in the test with MDA-MB-231, 15 µM with 2008 and 18 µM in the test on PC-3. Besides, the inhibition at 5 µM in the test with A2780 [7] is less than 10%. In addition, the TPI in the test with A2780 [2] was found to be 7%.
